The source made the active and inactive calls. The rule behind the calls is not given here.
Columns and labels:
[1] = target: T1, Putative nitroreductase (Staphylococcus saprophyticus subsp. saprophyticus (strain ATCC 15305 / DSM20229 / NCIMB 8711 / NCTC 7292 / S-41), UniProt Q4A0P1); experiment: Substrate activity at Staphylococcus saprophyticus nitroreductase NtrB assessed as enzyme specific activity using NADH as cofactor in Tris-Cl buffer at pH 7.5 by HPLC analysis; type: ADME
T1 sequence (Q4A0P1 whole entry): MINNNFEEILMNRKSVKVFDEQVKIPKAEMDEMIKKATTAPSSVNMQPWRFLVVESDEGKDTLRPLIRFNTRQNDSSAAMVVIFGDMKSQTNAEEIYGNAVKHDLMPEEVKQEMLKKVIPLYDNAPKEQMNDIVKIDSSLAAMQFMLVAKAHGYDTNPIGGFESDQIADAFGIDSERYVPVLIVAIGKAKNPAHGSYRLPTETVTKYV

[2] = tested on: Hep 3B2; experiment: Cytotoxicity against human Hep3B cells assessed as cell viability at 9 to 150 uM after 24 hrs by MTT assay relative to control; type: functional
How it was run: (§1)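 Hep3B hepatoma, PC-3 prostate cancer and HUVEC (healthy control) cells were exposed to nitro compounds at 150, 75, 38, 19 and 9 µM for 24 h and 48 h. Viability was read by MTT assay, and IC50 values were derived from the growth inhibition curves.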

[3] = tested on: PC-3; experiment: Cytotoxicity against human PC3 cells assessed as cell viability after 24 hrs by MTT assay; type: functional, cell-based; conditions: Homo sapiens, PC-3, 24 h; read-out: IC50; how it was run: as §1
[4] = Cytotoxicity against human HUVEC cells assessed as cell viability at 9 to 150 uM after 48 hrs by MTT assay relative to control; type: cell-based; conditions: read-out: Activity; how it was run: as §1
[5] = tested on: HUVEC; experiment: Cytotoxicity against human HUVEC cells assessed as cell viability after 24 hrs by MTT assay; type: cell-based; conditions: Homo sapiens, HUVEC; how it was run: as §1
[6] = tested on: Hep 3B2; experiment: Cytotoxicity against human Hep3B cells assessed as cell viability at 9 to 150 uM after 48 hrs by MTT assay relative to control; type: functional; how it was run: as §1
[7] = target: T1, Putative nitroreductase; experiment: Substrate activity at Staphylococcus saprophyticus nitroreductase expressed in Escherichia coli BL21 (DE3) assessed as retention time by HPLC analysis; type: ADME
[8] = tested on: PC-3; experiment: Cytotoxicity against human PC3 cells assessed as cell viability at 9 to 150 uM after 48 hrs by MTT assay relative to control; type: functional; how it was run: as §1
[9] = tested on: HUVEC; experiment: Cytotoxicity against human HUVEC cells assessed as cell viability after 48 hrs by MTT assay; type: cell-based; conditions: Homo sapiens, HUVEC; how it was run: as §1
[10] = tested on: PC-3; experiment: Cytotoxicity against human PC3 cells assessed as cell viability after 48 hrs by MTT assay; type: functional, cell-based; how it was run: as §1
[11] = tested on: PC-3; experiment: Cytotoxicity against human PC3 cells assessed as cell viability at 9 to 150 uM after 24 hrs by MTT assay relative to control; type: functional; how it was run: as §1
[12] = tested on: Hep 3B2; experiment: Cytotoxicity against human Hep3B cells assessed as cell viability after 48 hrs by MTT assay; type: functional, cell-based; how it was run: as §1
[13] = target: T1, Putative nitroreductase; experiment: Binding affinity to Staphylococcus saprophyticus nitroreductase NtrB
[14] = target: T1, Putative nitroreductase; experiment: Substrate activity at Staphylococcus saprophyticus nitroreductase NtrB assessed as ratio of Kcat/Km using NADPH as cofactor in Tris-Cl buffer at pH 7.5 incubated for 30 mins by HPLC analysis; type: ADME; conditions: pH 7.5, 0.5 h
[15] = target: T2, Oxygen-insensitive NAD(P)H nitroreductase (Escherichia coli K-12, UniProt P38489); experiment: Substrate activity at Escherichia coli nitroreductase nfsB assessed as Kcat upto 1 mM using NADH as cofactor in sodium phosphate buffer at pH 7.5 incubated for 5 mins by RP-HPLC; type: ADME; conditions: pH 7.5, 5 min
T2 sequence (P38489 whole entry): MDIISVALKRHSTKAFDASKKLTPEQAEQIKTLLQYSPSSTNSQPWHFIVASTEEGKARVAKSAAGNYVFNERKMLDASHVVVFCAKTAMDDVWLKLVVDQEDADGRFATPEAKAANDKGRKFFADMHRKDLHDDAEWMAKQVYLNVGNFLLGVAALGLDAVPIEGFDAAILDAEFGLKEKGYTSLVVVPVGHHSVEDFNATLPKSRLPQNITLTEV

[16] = target: T1, Putative nitroreductase; experiment: Substrate activity at Staphylococcus saprophyticus nitroreductase NtrB assessed as Kcat using NADPH as cofactor in Tris-Cl buffer at pH 7.5 incubated for 30 mins by HPLC analysis; type: ADME; conditions: pH 7.5, 0.5 h
[17] = target: T1, Putative nitroreductase; experiment: Substrate activity at Staphylococcus saprophyticus nitroreductase NtrB assessed as ratio of Kcat/Km using NADPH as cofactor in Tris-Cl buffer at pH 7.5 incubated for 30 mins by HPLC analysis relative to CB1954/NfsB; type: ADME; conditions: pH 7.5, 0.5 h
[18] = target: T2, Oxygen-insensitive NAD(P)H nitroreductase; experiment: Substrate activity at Escherichia coli nitroreductase nfsB assessed as ratio of Kcat/Km upto 1 mM using NADH as cofactor in sodium phosphate buffer at pH 7.5 incubated for 5 mins by RP-HPLC; type: ADME; conditions: pH 7.5, 5 min
[19] = target: T2, Oxygen-insensitive NAD(P)H nitroreductase; experiment: Substrate activity at Escherichia coli nitroreductase nfsB assessed as ratio of Kcat/Km upto 1 mM using NADH as cofactor in sodium phosphate buffer at pH 7.5 incubated for 5 mins by RP-HPLC relative to CB1954/NfsB; type: ADME; conditions: pH 7.5, 5 min
[20] = Cytotoxicity against human HUVEC cells assessed as cell viability at 9 to 150 uM after 24 hrs by MTT assay relative to control; type: cell-based; conditions: read-out: Activity; how it was run: as §1
[21] = tested on: PC-3; experiment: Cytotoxicity against human PC3 cells […] Staphylococcus saprophyticus nitroreductase NtrB assessed as reduction in cell viability in presence of NADH as cofactor after 48 hrs by SRB assay; type: functional, cell-based; conditions: PC-3, 48 h
How it was run: (§2)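 Compounds were reduced outside the cells by purified His-tag (Ni column) Ssap-NtrB. The reaction mix held 600 µM NADH and compound (150, 39, 9 µM, or 180, 18, 1.8 nM) and was applied to PC-3 cells. Controls were compound alone in 25 mM Tris/HCl pH 7.5, and enzyme alone at 31 µg/mL. After 48 h, SRB absorbance was read at 492 nm and converted to % viability.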

[22] = target: T1, Putative nitroreductase; experiment: Substrate activity at Staphylococcus saprophyticus nitroreductase NtrB assessed as Kcat/Km using NADPH as cofactor in Tris-Cl buffer at pH 7.5 by HPLC analysis relative to CB1954/NfsB; type: ADME
[23] = tested on: PC-3; experiment: Cytotoxicity against human PC3 cells assessed as reduction in cell viability after 48 hrs by SRB assay; type: functional, cell-based; how it was run: as §2

Compound	Activity [1] [U/mg]	Activity [2]	viability at 48 h, up to 150 µM [4] [%]	IC50 [5] [µM]	Activity [6]	Retention_time [7] [min]	Activity [8]	Activity [11]	other results
O=[N+]([O-])c1cc([N+](=O)[O-])c(Nc2ccc(Cl)cc2)cc1Nc1ccc(Cl)cc1	5.77	51 - 80%	51 to 80	86.5	51 - 80%	35	51 - 80%	–	IC50 [3]: 150 µM
O=[N+]([O-])c1cc([N+](=O)[O-])c(Nc2ccc(O)cc2)cc1Nc1ccc(O)cc1	1.61	51 - 80%	–	66.7	–	21.2	–	>80%	IC50 [9]: 150 µM; IC50 [10]: Not Active; IC50 [12]: 14.5 µM
NC(=O)c1cc(N(CCCl)CCCl)c([N+](=O)[O-])cc1[N+](=O)[O-]	–	–	–	–	–	–	–	–	Ki [13]: 7.28 µM; Kcat/Km [14]: 9350 M⁻¹ s⁻¹; Kcat [15]: 26.4 s⁻¹; Kcat [16]: 0.8 s⁻¹; fold change (FC) [17]: 1.67; Kcat/Km [18]: 10560 M⁻¹ s⁻¹; fold change (FC) [19]: 1.89
O=[N+]([O-])c1ccc(Nc2ccc3ccccc3c2)c([N+](=O)[O-])c1	–	51 - 80%	> 80	–	51 - 80%	20.13	>80%	51 - 80%	viability at 24 h, up to 150 µM [20]: > 80%; IC50 [21]: 5.07 µM; fold change (FC) [22]: 1.48; Activity [23]: inactive
